From ChEMBL document CHEMBL1122726, “Analogues of platelet activating factor (PAF). 1. Some modifications of the alkoxy chain” (J Med Chem, 1984)

Experiments:
[1] = Ratio = (MABP / platelet EC50 ) x 10 E -8; format: functional
Summary of the method: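 Intravenous dose lowering MABP by 50 mmHg in spontaneously hypertensive rats, divided by the EC50 for aggregation of rabbit platelet-rich plasma, then multiplied by 10^-8.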

[2] = species: Oryctolagus cuniculus; test: Tested for the molar concentration required to cause 50% of maximum aggregation
[3] = tested on: Rattus norvegicus; test: Tested for the dose needed to decrease mean arterial blood pressure (MABP) 50 mmHg in male rats, iv; format: functional
Summary of the method: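 Spontaneously hypertensive rats, arterial and venous catheters tunneled subcutaneously and exteriorized at the neck, studied at least 16 h after surgery while held in restraining cages. Compound dissolved in saline or 10-25% ethanol in saline, given as a rapid iv bolus at 1 mL/kg followed by a flush. Pressure read at 1-min intervals for 15 min after dosing. Maximum MABP change per rat, averaged per dose. Least-squares regression, solved for a −50 mmHg response.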

[4] = species: Oryctolagus cuniculus; test: Tested for maximum aggregation units at specified molar concentration; format: functional
Summary of the method: (§1)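 Platelet-rich plasma from citrated cardiac-puncture blood of unanesthetized male New Zealand white rabbits, low-speed spin. Count adjusted with platelet-poor plasma, within 350000-600000/µL. 450 µL PRP plus 50 µL compound stock solution. EC50 taken as the concentration giving 50% of that compound's own maximum aggregation, from the mean dose-response curve of experiments with two to six replicates per dose. Maximum aggregation given in aggregation units at the stated molar concentration.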

[5] = species: Oryctolagus cuniculus; test: Tested for maximum aggregation units at specified molar concentration; g= No response; format: functional; summary of the method: as §1
[6] = species: Rattus norvegicus; test: Tested for the molar concentration required to cause 50% of maximum aggregation; format: functional, organism-based; summary of the method: as §1

EC50 [2] [nM] | EC50 [6] [nM] | SMILES | Ratio [1] | Dose [3] [µg/kg] | Max platelet response [4] | Max platelet response [5]
16 |  | CCCCCCCCCCCCCCCCCCOCC(COP(=O)([O-])OCC[N+](C)(C)C)OC(C)=O (configuration not stated) | 1.98 | 3.17 | 79 | 
44 |  | CCCCCCCCCCCCCCc1cccc(OCC(COP(=O)([O-])OCC[N+](C)(C)C)OC(C)=O)c1 (configuration not stated) | 0.1 | 0.43 | 70 | 
> 10000 |  | CCCCCCCCCCCCCCCCc1ccccc1OCC(COP(=O)([O-])OCC[N+](C)(C)C)OC(C)=O (configuration not stated) |  |  |  | No response
53 |  | CCCCCCCCCCCCCCc1ccc(OCC(COP(=O)([O-])OCC[N+](C)(C)C)OC(C)=O)cc1 (configuration not stated) | 2.37 | 12.56 | 80 | 
 | 3100 | CCCCCCCCCCCCCCCCCC(COP(=O)([O-])OCC[N+](C)(C)C)OC(C)=O (configuration not stated) | 1.15 | 357.3 | 31 | 

SMILES | EC50 [2] [nM] | EC50 [6] [nM] | Ratio [1] | Dose [3] [µg/kg] | Max platelet response [4] | Max platelet response [5]
CCCCCCCCCCCCCCCCOCC(COP(=O)([O-])OCC[N+](C)(C)C)OC(C)=O (configuration not stated) [PLATELET ACTIVATING FACTOR] | 22.2 |  | 0.56 | 1.25 | 71 | 
